Common to all, as to type: functional
Assay [1] relates to MCF7. In words: Estrogenic effect in human MCF7 cells assessed as stimulation of cell proliferation at 10 ug/ml relative to control by [3H]hypoxanthine incorporation assay. In outline:
(§1)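 MCF-7 cells were grown to confluence in DMEM with 10% FBS, trypsinized, and viable cells (Trypan blue) seeded at 10 000/well in phenol red-free medium. After overnight attachment, tamoxifen (2 μM) was added for 24 h. Cells were washed with Ca/Mg-free PBS, then exposed to test agents for 1 day. Triplicates; % proliferation scaled with no-compound as 0% and β-estradiol 10 nM as 100%; Dunnett's test.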

For assay [2], the system named is MCF7. In words: Estrogenic effect in human MCF7 cells assessed as stimulation of cell proliferation at 1 ug/ml relative to control by [3H]hypoxanthine incorporation assay. In outline: as §1
Assay [3] deals with MCF7. In words: Estrogenic effect in human MCF7 cells assessed as stimulation of cell proliferation at 0.1 ug/ml relative to control by [3H]hypoxanthine incorporation assay. In outline:
as §1

Assay [4] relates to MCF7. In words: Estrogenic effect in human MCF7 cells assessed as stimulation of cell proliferation at 1 nM relative to control by [3H]hypoxanthine incorporation assay. In outline: (§2)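 MCF-7 cells were grown to confluence in DMEM with 10% FBS, trypsinized, and viable cells (Trypan blue) seeded at 10 000/well in phenol red-free medium. After overnight attachment, tamoxifen (2 μM) was added for 24 h. Cells were washed with Ca/Mg-free PBS, then exposed to test agents for 1 day. [3H]-hypoxanthine (9.25 kBq/well) was added for 12 h. Triplicates; % proliferation scaled with no-compound as 0% and β-estradiol 10 nM as 100%; Dunnett's test.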

For assay [5], the system named is MCF7. In words: Estrogenic effect in human MCF7 cells assessed as stimulation of cell proliferation at 0.1 nM relative to control by [3H]hypoxanthine incorporation assay. In outline:
as §2

Assay [6] relates to MCF7. In words: Estrogenic effect in human MCF7 cells assessed as stimulation of cell proliferation at 10 nM relative to control by [3H]hypoxanthine incorporation assay. In outline:
as §2

This passage reports Activity results from ChEMBL document CHEMBL1158723, “Daucane sesquiterpenes from Ferula hermonis” (2005).

SMILES strings stand for the structures.

Regarding `CC1=CC(=O)[C@@H]2[C@@](C)(CC1)CC[C@@]2(O)C(C)C`, the Activity in assay [1] is reported as 181.4%; in assay [2], 97.5%; in assay [3], 308.2%.
For the compound `C/C=C(/C)C(=O)O[C@@]1(C)CCC2=C(C(C)C)[C@@H](OCC)C[C@]2(C)CC1=O`, the Activity was 974.4% in assay [1], 321.4% in assay [2] and 223.9% in assay [3].
With `CC1=CC(=O)[C@@H]2[C@](C)(CC[C@@]2(O)C(C)C)CC1=O`, the results for the Activity in assay [1], in assay [2] and in assay [3] were -285.7%, -26.5% and 5.9%, respectively.
For the compound `C[C@]12CC[C@@H]3c4ccc(O)cc4CC[C@H]3[C@@H]1CC[C@@H]2O` [ESTRADIOL], the Activity in assay [4] came to 130.3%; in assay [5], 74.6%; in assay [6], 100%.
Consider `O=c1c(-c2ccc(O)cc2)coc2cc(O)cc(O)c12` [GENISTEIN], for which the Activity in assay [1] was -76.7%; in assay [2], 114.8%; in assay [3] it was -72.4%.
